Results from ChEMBL document CHEMBL4334455, “Synthesis of Usnic Acid Derivatives and Evaluation of Their Antiproliferative Activity against Cancer Cells” (J Nat Prod, 2019).
Calls of active or inactive are those of the source. The rule behind the calls is not given here.

How the values were obtained:
HeLa [1] = experiment: Antiproliferative activity against human HeLa cells assessed as reduction in cell viability after 48 hrs by MTT assay; assay type: functional, cell-based; details: Homo sapiens, HeLa, 48 h
Summary of the method: (§1)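 Cells seeded at 4 × 10³/well for 24 h runs and for PC-3, or 2 × 10³/well for MCF-7 and HeLa 48 h runs, and attached overnight. Medium replaced with compound-containing medium for 24 or 48 h. MTT (4 mg mL⁻¹) added for the final 3 h, formazan dissolved in DMSO, absorbance read at 570 nm (reference 660 nm). IC₅₀ calculated from at least three independent experiments in duplicate, mean ± SE.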

MCF7 [2] = experiment: Induction of apoptosis in human MCF7 cells assessed as increase in cleaved PARP level at 8.7 uM after 24 hrs by immunoblot analysis relative to control; assay type: functional
Summary of the method: (§2)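 Proteins run on SDS-PAGE, transferred to PVDF, blocked in 5% milk/PBS, primary antibody overnight at 4 °C (cleaved PARP, Bax, Bcl-2), secondary 1 h at room temperature. Reprobed for β-actin; densitometry corrected for loading.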

MCF7 [3] = experiment: Induction of vacuolization in human MCF7 cells assessed as increase in LAMP1 expression at 8.7 uM by Western blot analysis relative to control; assay type: functional
Summary of the method: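 Lysates were cleared, run on SDS-PAGE and blotted to PVDF, then probed for LAMP1. Blocking was 5% milk in PBS, primary antibody overnight at 4 °C, secondary 1 h at room temperature. Blots were stripped, reprobed for β-actin, and densitometry was corrected for loading.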

MCF7 [4] = experiment: Induction of apoptosis in human MCF7 cells assessed as increase in cleaved PARP level at 2.9 uM after 24 hrs by immunoblot analysis relative to control; assay type: functional; summary of the method: as §2
HeLa [5] = experiment: Cell cycle arrest in human HeLa cells assessed as reduction in cell population at G2/M phase at 2.9 to 8.7 uM after 24 hrs by propidium iodide staining based flow cytometric analysis; assay type: functional
PC-3 [6] = experiment: Anticlonogenic activity against human PC3 cells assessed as proportion of colony forming cells at 11.6 uM incubated for 24 hrs followed by recovery period of 2 weeks by culturing cells in drug-free medium by crystal violet staining based assay relative to control; assay type: functional
Summary of the method: (§3)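 Cells (1 × 10⁶) plated, after 24 h given fresh medium with derivative at 1, 2, 3 or 4 μg mL⁻¹ for 24 h; then trypsinized, counted, 8 × 10² replated into two plates in compound-free medium. After 2 weeks fixed with 6.0% glutaraldehyde, stained with 0.5% crystal violet; colonies of ≥50 cells counted. Mean ± SE of three experiments in duplicate.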

MCF7 [7] = experiment: Anticlonogenic activity against human MCF7 cells assessed as reduction in colony formation at 2.9 to 11.6 uM incubated for 24 hrs followed by recovery period of 2 weeks by culturing cells in drug-free medium by crystal violet staining based assay; assay type: functional, cell-based; summary of the method: as §3
MCF7 [8] = experiment: Antiproliferative activity against human MCF7 cells assessed as reduction in cell viability at 8.7 uM after 24 hrs in presence of 10 uM Na+/H+ exchange inhibitor, amiloride by MTT assay; assay type: functional, cell-based
MCF7 [9] = experiment: Antiproliferative activity against human MCF7 cells assessed as reduction in cell viability after 24 hrs by MTT assay; assay type: functional, cell-based; details: MCF7, 24 h; summary of the method: as §1
MCF7 [10] = experiment: Induction of apoptosis in human MCF7 cells assessed as reduction in Bcl-2 expression at 2.9 uM after 24 hrs by immunoblot analysis relative to control; assay type: functional; summary of the method: as §2
MCF7 [11] = experiment: Induction of vacuolization in human MCF7 cells assessed as increase in LAMP1 expression at 2.9 uM by Western blot analysis relative to control; assay type: functional
MCF7 [12] = experiment: Induction of apoptosis in human MCF7 cells at 2.9 uM after 48 hrs by Annexin-V/7-AAD staining based flow cytometric analysis relative to control; assay type: functional
Summary of the method: (§4)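 MCF-7 cells treated 48 h, stained with annexin V and 7-AAD (Muse annexin V and dead cell kit), and apoptotic and necrotic fractions counted by flow cytometry. Mean ± SE of three independent experiments; ANOVA with Bonferroni post hoc test.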

MCF7 [13] = experiment: Antiproliferative activity against human MCF7 cells assessed as reduction in cell growth in presence of early autophagy inhibitor, wortmannin by MTT assay; assay type: functional, cell-based
MCF7 [14] = experiment: Induction of cell cycle arrest in human MCF7 cells assessed as accumulation of cells at G2/M phase at 8.7 uM after 24 hrs by Propidium iodide staining based flow cytometric analysis (reference value: 27 +/- 2.97%); assay type: functional
PC-3 [15] = experiment: Antiproliferative activity against human PC3 cells assessed as reduction in cell viability after 24 hrs by MTT assay; assay type: functional, cell-based; details: PC-3, 24 h; summary of the method: as §1
MCF7 [16] = experiment: Induction of apoptosis in human MCF7 cells assessed as increase in Bax level at 2.9 uM after 24 hrs by immunoblot analysis relative to control; assay type: functional; summary of the method: as §2
MCF7 [17] = experiment: Induction of vacuolization in human MCF7 cells at 8.7 uM after 24 hrs in presence of 10 uM Na+/H+ exchange inhibitor, amiloride by light microscopic analysis; assay type: functional, cell-based
[18] = Cytotoxicity against human HDFa cells assessed as reduction in cell viability after 48 hrs by MTT assay; assay type: cell-based; summary of the method: as §1
[19] = Cytotoxicity against human HDFa cells assessed as reduction in cell viability after 24 hrs by MTT assay; assay type: cell-based; summary of the method: as §1
MCF7 [20] = experiment: Induction of vacuolization in human MCF7 cells at 8.7 uM after 24 hrs in presence of 0.5 uM actin dynamics inhibitor, cytochalasin-D by light microscopic analysis; assay type: functional, cell-based
MCF7 [21] = experiment: Induction of vacuolization in human MCF7 cells at 8.7 uM after 24 to 48 hrs in presence of early autophagy inhibitor, wortmannin by TEM analysis; assay type: functional, cell-based
MCF7 [22] = experiment: Induction of cytoplasmic vacuolization in human MCF7 cells at 8.7 uM after 24 to 48 hrs by TEM analysis; assay type: functional, cell-based
Summary of the method: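 MCF-7 cells (2 × 10⁵) attached overnight, then exposed to 8.7 μM derivative or DMSO for 24 or 48 h at 37 °C. Fixed in ice-cold 2.5% fixative; ultrathin 45 nm sections stained with uranyl acetate and lead citrate, imaged by TEM at 1650×.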

MCF7 [23] = experiment: Antiproliferative activity against human MCF7 cells assessed as reduction in cell viability after 48 hrs by MTT assay; assay type: functional, cell-based; details: Homo sapiens, MCF7, 48 h; summary of the method: as §1
MCF7 [24] = experiment: Induction of cell cycle arrest in human MCF7 cells assessed as accumulation of cells at G0/G1 phase at 8.7 uM after 24 hrs by Propidium iodide staining based flow cytometric analysis (reference value: 47.8 +/- 0.42%); assay type: functional
HeLa [25] = experiment: Anticlonogenic activity against human HeLa cells assessed as proportion of colony forming cells at 11.6 uM incubated for 24 hrs followed by recovery period of 2 weeks by culturing cells in drug-free medium by crystal violet staining based assay relative to control; assay type: functional; summary of the method: as §3
MCF7 [26] = experiment: Anticlonogenic activity against human MCF7 cells assessed as proportion of colony forming cells at 11.6 uM incubated for 24 hrs followed by recovery period of 2 weeks by culturing cells in drug-free medium by crystal violet staining based assay relative to control; assay type: functional; summary of the method: as §3
MCF7 [27] = experiment: Antiproliferative activity against human MCF7 cells assessed as reduction in cell viability at 8.7 uM after 24 hrs in presence of 0.5 uM actin dynamics inhibitor, cytochalasin-D by MTT assay; assay type: functional, cell-based
MCF7 [28] = experiment: Induction of apoptosis in human MCF7 cell at 8.7 uM after 48 hrs by Annexin-V/7-AAD staining based flow cytometric analysis relative to control; assay type: functional; summary of the method: as §4

Compound	IC50 (HeLa [1]) [µM]	fold change (FC) (MCF7 [2])	fold change (FC) (MCF7 [3])	fold change (FC) (MCF7 [4])	Activity (HeLa [5])	Activity (PC-3 [6]) [%]	inhibition (MCF7 [7])	inhibition (MCF7 [8])	IC50 (MCF7 [9]) [µM]	fold change (FC) (MCF7 [10])	fold change (FC) (MCF7 [11])	fold change (FC) (MCF7 [12])	inhibition (MCF7 [13])	Activity (MCF7 [14]) [%]	IC50 (PC-3 [15]) [µM]	fold change (FC) (MCF7 [16])	Activity (MCF7 [17])	IC50 [18] [µM]	IC50 [19] [µM]	Activity (MCF7 [20])	further results
CC(=O)c1c(O)c(C)c(O)c2c1OC1=Cc3onc(C)c3C(=O)[C@]12C	1	4.1	5.1	4.4	Active	<50	Active	Active	3.2	0.5	5.3	2	Active	14.65	3.2	1.3	Active	3	9.2	Active	Activity (MCF7 [21]): Active; Activity (MCF7 [22]): Active; IC50 (MCF7 [23]): 2.5 µM; Activity (MCF7 [24]): 75.7%; Activity (HeLa [25]): <50%; Activity (MCF7 [26]): <50%; inhibition (MCF7 [27]): Active; fold change (FC) (MCF7 [28]): 3
CC(=O)c1c(O)c(C)c(O)c2c1OC1=Cc3onc(C)c3C(=O)C12C (racemic)	1	4.5	1.8	3.6	Active	<50	Active	Active	3.1	0.6	1.3	2	Active	14.02	3.4	1.02	Active	5.9	> 10	Active	Activity (MCF7 [21]): Active; Activity (MCF7 [22]): Active; IC50 (MCF7 [23]): 2.9 µM; Activity (MCF7 [24]): 75.45%; Activity (HeLa [25]): <50%; Activity (MCF7 [26]): <50%; inhibition (MCF7 [27]): Active; fold change (FC) (MCF7 [28]): 3
